Assay results: ChEMBL document CHEMBL1147951, “Synthesis and antimicrobial activity of symmetrical two-tailed dendritic tricarboxylato amphiphiles” (2007)
Converted amounts (≈) assume the structure as drawn.

Each compound was assayed on Candida albicans (assay: Antimicrobial activity against Candida albicans by broth microdilution assay).
Assay type: functional
How it was run: (§1)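 Compounds were dissolved in aqueous triethanolamine (stock pH 8–9) and serially diluted twofold in 1/10-strength BHI broth + 0.2% sucrose. Inocula were adjusted with buffered saline gelatin to McFarland No. 1; for A. niger, spores were scraped from PDA. Plates were incubated at 30 °C and turbidity was scored visually on day 4. MIC, run in triplicate, was the lowest concentration giving a prominent visible decrease in turbidity.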

**Q.** For CCCCCCCCCC(CCCCCCCCC)NC(=O)NC(CCC(=O)O)(CCC(=O)O)CCC(=O)O, which MIC is on record?
**A.** > 11000 µM

**Q.** With CCCCCCCCCCC(CCCCCCCCCC)NC(=O)NC(CCC(=O)O)(CCC(=O)O)CCC(=O)O as the compound, how does the MIC read?
**A.** > 11000 µM

**Q.** With CCCCCCCCCCCCCCCCCCNC(=O)NC(CCC(=O)O)(CCC(=O)O)CCC(=O)O as the compound, how does the MIC read?
**A.** 1400 µM (≈ 760 µg/mL)

**Q.** How did the MIC turn out when CCCCCCCCCCCCCCCCCCCCCCNC(=O)NC(CCC(=O)O)(CCC(=O)O)CCC(=O)O was run?
**A.** 2600 µM (≈ 1560 µg/mL)

What follows are compounds tested on Klebsiella pneumoniae (assay: Antimicrobial activity against Klebsiella pneumoniae by broth microdilution assay).
Assay type: functional
How it was run: (§2)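 Strains were E. coli strain C (ATCC 13706) and K. pneumoniae ATCC 4352, grown from a single colony in 1/10-strength BHI broth + 0.2% sucrose and adjusted with buffered saline gelatin to McFarland No. 1. Twofold dilution series of compound in triethanolamine/water used doubled medium and inoculum volumes. Plates were incubated at 37 °C and turbidity was scored visually on day 7. MIC, run in triplicate, was the lowest concentration giving a prominent visible turbidity decrease.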

**Q.** How did the MIC turn out when CCCCCCCCCC(CCCCCCCCC)NC(=O)NC(CCC(=O)O)(CCC(=O)O)CCC(=O)O was run?
**A.** > 11000 µM

**Q.** How did the MIC turn out when CCCCCCCCCCC(CCCCCCCCCC)NC(=O)NC(CCC(=O)O)(CCC(=O)O)CCC(=O)O was run?
**A.** > 11000 µM

**Q.** CCCCCCCCCCCCCCCCCCNC(=O)NC(CCC(=O)O)(CCC(=O)O)CCC(=O)O was tested. Which MIC did it give?
**A.** 260 µM (≈ 141 µg/mL)

**Q.** For CCCCCCCCCCCCCCCCCCCCCCNC(=O)NC(CCC(=O)O)(CCC(=O)O)CCC(=O)O, which MIC is on record?
**A.** 470 µM (≈ 281 µg/mL)

These compounds were tested on Aspergillus niger (assay: Antimicrobial activity against Aspergillus niger by broth microdilution assay).
Assay type: functional
How it was run: as §1

**Q.** For CCCCCCCCCC(CCCCCCCCC)NC(=O)NC(CCC(=O)O)(CCC(=O)O)CCC(=O)O, which MIC is on record?
**A.** 2800 µM (≈ 1560 µg/mL)

**Q.** For CCCCCCCCCCC(CCCCCCCCCC)NC(=O)NC(CCC(=O)O)(CCC(=O)O)CCC(=O)O, which MIC is on record?
**A.** 11000 µM (≈ 6430 µg/mL)

**Q.** For CCCCCCCCCCCCCCCCCCNC(=O)NC(CCC(=O)O)(CCC(=O)O)CCC(=O)O, which MIC is on record?
**A.** 1400 µM (≈ 760 µg/mL)

**Q.** How did the MIC turn out when CCCCCCCCCCCCCCCCCCCCCCNC(=O)NC(CCC(=O)O)(CCC(=O)O)CCC(=O)O was run?
**A.** 5200 µM (≈ 3110 µg/mL)

What follows are compounds tested on Escherichia coli (assay: Antimicrobial activity against Escherichia coli by broth microdilution assay).
Assay type: functional
How it was run: as §2

**Q.** Which MIC does the source give for CCCCCCCCCC(CCCCCCCCC)NC(=O)NC(CCC(=O)O)(CCC(=O)O)CCC(=O)O here?
**A.** 350 µM (≈ 195 µg/mL)

**Q.** With CCCCCCCCCCC(CCCCCCCCCC)NC(=O)NC(CCC(=O)O)(CCC(=O)O)CCC(=O)O as the compound, how does the MIC read?
**A.** 2700 µM (≈ 1580 µg/mL)

**Q.** Which MIC does the source give for CCCCCCCCCCCCCCCCCCNC(=O)NC(CCC(=O)O)(CCC(=O)O)CCC(=O)O here?
**A.** 130 µM (≈ 70.6 µg/mL)

**Q.** For CCCCCCCCCCCCCCCCCCCCCCNC(=O)NC(CCC(=O)O)(CCC(=O)O)CCC(=O)O, which MIC is on record?
**A.** 120 µM (≈ 71.9 µg/mL)

Each compound was assayed on Staphylococcus aureus (assay: Antimicrobial activity against Staphylococcus aureus by broth microdilution assay).
Assay type: functional
How it was run: (§3)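 Twofold dilution series of amphiphile (dissolved in aqueous triethanolamine, pH 8–9) in 1/10-strength Brain Heart Infusion Broth with 0.2% sucrose. Inoculum from a single-colony broth culture, diluted with buffered saline gelatin to No. 1 McFarland turbidity. Incubated at 30 °C; turbidity scored visually on day 4. MIC = lowest concentration giving a prominent visible decrease in turbidity; triplicate.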

**Q.** CCCCCCCCCCCCCCCCCCNC(=O)NC(CCC(=O)O)(CCC(=O)O)CCC(=O)O was tested. Which MIC did it give?
**A.** 1400 µM (≈ 760 µg/mL)

**Q.** Which MIC does the source give for CCCCCCCCCCCCCCCCCCCCCCNC(=O)NC(CCC(=O)O)(CCC(=O)O)CCC(=O)O here?
**A.** 1300 µM (≈ 779 µg/mL)

Each compound was assayed on Staphylococcus aureus (assay: Antimicrobial activity against methicillin-resistant Staphylococcus aureus by broth microdilution assay).
Assay type: functional
How it was run: as §3

**Q.** Which MIC does the source give for CCCCCCCCCCCCCCCCCCNC(=O)NC(CCC(=O)O)(CCC(=O)O)CCC(=O)O here?
**A.** 720 µM (≈ 391 µg/mL)

**Q.** For CCCCCCCCCCCCCCCCCCCCCCNC(=O)NC(CCC(=O)O)(CCC(=O)O)CCC(=O)O, which MIC is on record?
**A.** 1300 µM (≈ 779 µg/mL)

Each compound was assayed on Micrococcus luteus (assay: Antimicrobial activity against Micrococcus luteus by broth microdilution assay).
Assay type: functional
How it was run: as §1

**Q.** CCCCCCCCCC(CCCCCCCCC)NC(=O)NC(CCC(=O)O)(CCC(=O)O)CCC(=O)O was tested. Which MIC did it give?
**A.** > 11000 µM

**Q.** For CCCCCCCCCCC(CCCCCCCCCC)NC(=O)NC(CCC(=O)O)(CCC(=O)O)CCC(=O)O, which MIC is on record?
**A.** > 11000 µM

**Q.** With CCCCCCCCCCCCCCCCCCNC(=O)NC(CCC(=O)O)(CCC(=O)O)CCC(=O)O as the compound, how does the MIC read?
**A.** > 12000 µM

**Q.** With CCCCCCCCCCCCCCCCCCCCCCNC(=O)NC(CCC(=O)O)(CCC(=O)O)CCC(=O)O as the compound, how does the MIC read?
**A.** > 10000 µM

These compounds were tested on Cryptococcus neoformans (assay: Antimicrobial activity against Cryptococcus neoformans by broth microdilution assay).
Assay type: functional
How it was run: as §1

**Q.** CCCCCCCCCC(CCCCCCCCC)NC(=O)NC(CCC(=O)O)(CCC(=O)O)CCC(=O)O was tested. Which MIC did it give?
**A.** 64 µM (≈ 35.6 µg/mL)

**Q.** Which MIC does the source give for CCCCCCCCCCC(CCCCCCCCCC)NC(=O)NC(CCC(=O)O)(CCC(=O)O)CCC(=O)O here?
**A.** 15 µM (≈ 8.77 µg/mL)

**Q.** CCCCCCCCCCCCCCCCCCNC(=O)NC(CCC(=O)O)(CCC(=O)O)CCC(=O)O was tested. Which MIC did it give?
**A.** 90 µM (≈ 48.8 µg/mL)

**Q.** With CCCCCCCCCCCCCCCCCCCCCCNC(=O)NC(CCC(=O)O)(CCC(=O)O)CCC(=O)O as the compound, how does the MIC read?
**A.** 5200 µM (≈ 3110 µg/mL)

Each compound was assayed on Mycolicibacterium smegmatis (assay: Antimicrobial activity against Mycobacterium smegmatis by broth microdilution assay).
Assay type: functional
How it was run: (§4)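 Strains were L. plantarum ATCC 14917, precultured in TSB, and M. smegmatis ATCC 607, precultured in Middlebrook 7H9. Inocula were diluted with buffered saline gelatin to McFarland No. 1. Twofold dilutions of compound in aqueous triethanolamine were made in 1/10-strength BHI broth + 0.2% sucrose and mixed with an equal volume of inoculum. Plates were incubated at 30 °C and scored visually for turbidity on day 4. MIC was determined in triplicate.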

**Q.** CCCCCCCCCC(CCCCCCCCC)NC(=O)NC(CCC(=O)O)(CCC(=O)O)CCC(=O)O was tested. Which MIC did it give?
**A.** 350 µM (≈ 195 µg/mL)

**Q.** How did the MIC turn out when CCCCCCCCCCC(CCCCCCCCCC)NC(=O)NC(CCC(=O)O)(CCC(=O)O)CCC(=O)O was run?
**A.** 330 µM (≈ 193 µg/mL)

**Q.** With CCCCCCCCCCCCCCCCCCNC(=O)NC(CCC(=O)O)(CCC(=O)O)CCC(=O)O as the compound, how does the MIC read?
**A.** 33 µM (≈ 17.9 µg/mL)

**Q.** For CCCCCCCCCCCCCCCCCCCCCCNC(=O)NC(CCC(=O)O)(CCC(=O)O)CCC(=O)O, which MIC is on record?
**A.** 120 µM (≈ 71.9 µg/mL)

These compounds were tested on Lactiplantibacillus plantarum (assay: Antimicrobial activity against Lactobacillus plantarum by broth microdilution assay).
Assay type: functional
How it was run: as §4

**Q.** With CCCCCCCCCC(CCCCCCCCC)NC(=O)NC(CCC(=O)O)(CCC(=O)O)CCC(=O)O as the compound, how does the MIC read?
**A.** 5600 µM (≈ 3120 µg/mL)

**Q.** How did the MIC turn out when CCCCCCCCCCC(CCCCCCCCCC)NC(=O)NC(CCC(=O)O)(CCC(=O)O)CCC(=O)O was run?
**A.** 5300 µM (≈ 3100 µg/mL)

**Q.** With CCCCCCCCCCCCCCCCCCNC(=O)NC(CCC(=O)O)(CCC(=O)O)CCC(=O)O as the compound, how does the MIC read?
**A.** 1400 µM (≈ 760 µg/mL)

**Q.** How did the MIC turn out when CCCCCCCCCCCCCCCCCCCCCCNC(=O)NC(CCC(=O)O)(CCC(=O)O)CCC(=O)O was run?
**A.** 950 µM (≈ 569 µg/mL)

The compounds below were run on Saccharomyces cerevisiae (assay: Antimicrobial activity against Saccharomyces cerevisiae by broth microdilution assay).
Assay type: functional
How it was run: as §1

**Q.** With CCCCCCCCCC(CCCCCCCCC)NC(=O)NC(CCC(=O)O)(CCC(=O)O)CCC(=O)O as the compound, how does the MIC read?
**A.** 2800 µM (≈ 1560 µg/mL)

**Q.** How did the MIC turn out when CCCCCCCCCCC(CCCCCCCCCC)NC(=O)NC(CCC(=O)O)(CCC(=O)O)CCC(=O)O was run?
**A.** 2700 µM (≈ 1580 µg/mL)

**Q.** With CCCCCCCCCCCCCCCCCCNC(=O)NC(CCC(=O)O)(CCC(=O)O)CCC(=O)O as the compound, how does the MIC read?
**A.** 130 µM (≈ 70.6 µg/mL)

**Q.** With CCCCCCCCCCCCCCCCCCCCCCNC(=O)NC(CCC(=O)O)(CCC(=O)O)CCC(=O)O as the compound, how does the MIC read?
**A.** 30 µM (≈ 18 µg/mL)
